In ChEMBL document CHEMBL1157630, “A class of novel Schiff's bases: Synthesis, therapeutic action for chronic pain, anti-inflammation and 3D QSAR analysis” (2010):

Legend:
Type in all cases: functional
Mus musculus [1] = assay: Analgesic activity in ICR mouse assessed as increase in pain threshold variation at 20 umol/kg, po administered as single dose measured after 30 mins by tail flick test
Procedure, shortened: (§1)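 Tail-flick test in mice housed 12/12 h light/dark at 21 ± 2 °C for one day. A single oral dose of 20 µmol/kg was given in 0.2 ml normal saline; vehicle controls got saline alone. Basal threshold was measured four times, then every 30 min to 180 min, with a 10 s cut-off. PTV = (post − basal)/basal. n = 12, mean ± SD%, one-way ANOVA.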

Mus musculus [2] = assay: Analgesic activity in ICR mouse assessed as increase in pain threshold variation at 20 umol/kg, po administered as single dose measured after 60 mins by tail flick test; procedure, shortened: as §1
Mus musculus [3] = assay: Analgesic activity in ICR mouse assessed as increase in pain threshold variation at 20 umol/kg, po administered as single dose measured after 90 mins by tail flick test; procedure, shortened: as §1
Mus musculus [4] = assay: Analgesic activity in ICR mouse assessed as increase in pain threshold variation at 20 umol/kg, po administered as single dose measured after 120 mins by tail flick test; procedure, shortened: as §1
Mus musculus [5] = assay: Analgesic activity in ICR mouse assessed as increase in pain threshold variation at 20 umol/kg, po administered as single dose measured after 150 mins by tail flick test; procedure, shortened: as §1
Mus musculus [6] = assay: Analgesic activity in ICR mouse assessed as increase in pain threshold variation at 20 umol/kg, po administered as single dose measured after 180 mins by tail flick test; procedure, shortened: as §1
Mus musculus [7] = assay: Analgesic activity in ICR mouse assessed as increase in pain threshold variation at 2 umol/kg, ip administered as single dose measured after 30 mins by tail flick test; conditions: in the assay text read “po administered” for “ip administered”
Procedure, shortened: (§2)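 Mice were housed 12/12 h light/dark at 21 ± 2 °C for one day, then given a single dose. Tail-flick basal threshold was read four times, then every 30 min up to 180 min, with a 10 s cut-off. PTV = (post-dose threshold − basal)/basal. n = 12, mean ± SD%, one-way ANOVA against saline vehicle at each time point.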

Mus musculus [8] = assay: Analgesic activity in ICR mouse assessed as increase in pain threshold variation at 2 umol/kg, ip administered as single dose measured after 60 mins by tail flick test; conditions: in the assay text read “po administered” for “ip administered”; procedure, shortened: as §2
Mus musculus [9] = assay: Analgesic activity in ICR mouse assessed as increase in pain threshold variation at 2 umol/kg, ip administered as single dose measured after 90 mins by tail flick test; conditions: in the assay text read “po administered” for “ip administered”; procedure, shortened: as §2
Mus musculus [10] = assay: Analgesic activity in ICR mouse assessed as increase in pain threshold variation at 2 umol/kg, ip administered as single dose measured after 120 mins by tail flick test; conditions: in the assay text read “po administered” for “ip administered”; procedure, shortened: as §2
Mus musculus [11] = assay: Analgesic activity in ICR mouse assessed as increase in pain threshold variation at 2 umol/kg, ip administered as single dose measured after 150 mins by tail flick test; conditions: in the assay text read “po administered” for “ip administered”; procedure, shortened: as §2
Mus musculus [12] = assay: Analgesic activity in ICR mouse assessed as increase in pain threshold variation at 2 umol/kg, ip administered as single dose measured after 180 mins by tail flick test; procedure, shortened: as §2
Mus musculus [13] = assay: Analgesic activity in ICR mouse assessed as increase in pain threshold variation at 0.2 umol/kg, ip administered as single dose measured after 30 mins by tail flick test; procedure, shortened: as §2
Mus musculus [14] = assay: Analgesic activity in ICR mouse assessed as increase in pain threshold variation at 0.2 umol/kg, ip administered as single dose measured after 60 mins by tail flick test; procedure, shortened: as §2
Mus musculus [15] = assay: Analgesic activity in ICR mouse assessed as increase in pain threshold variation at 0.2 umol/kg, ip administered as single dose measured after 90 mins by tail flick test; procedure, shortened: as §2
Mus musculus [16] = assay: Analgesic activity in ICR mouse assessed as increase in pain threshold variation at 0.2 umol/kg, ip administered as single dose measured after 120 mins by tail flick test; procedure, shortened: as §2
Mus musculus [17] = assay: Analgesic activity in ICR mouse assessed as increase in pain threshold variation at 0.2 umol/kg, ip administered as single dose measured after 150 mins by tail flick test; conditions: in the assay text read “po administered” for “ip administered”; procedure, shortened: as §2
Mus musculus [18] = assay: Analgesic activity in ICR mouse assessed as increase in pain threshold variation at 0.2 umol/kg, ip administered as single dose measured after 180 mins by tail flick test; conditions: in the assay text read “po administered” for “ip administered”; procedure, shortened: as §2
Mus musculus [19] = assay: Antiinflammatory activity in ICR mouse assessed as inhibition of xylene-induced ear edema at 20 umol/kg, po
Procedure, shortened: (§3)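 Male ICR mice (20 ± 2 g), 12 per group, were dosed orally: test agents as suspensions in normal saline, aspirin in CMC. After 30 min, 0.03 ml xylene was applied to both surfaces of the right ear, with the left ear as control. After 2 h the mice were killed, 8 mm ear discs were weighed, and edema was taken as right minus left weight.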

Mus musculus [20] = assay: Antiinflammatory activity in ICR mouse assessed as inhibition of xylene-induced ear edema at 10 umol/kg, po; procedure, shortened: as §3
Mus musculus [21] = assay: Antiinflammatory activity in ICR mouse assessed as inhibition of xylene-induced ear edema at 5 umol/kg, po; procedure, shortened: as §3
Mus musculus [22] = assay: Analgesic activity in ICR mouse assessed as increase in pain threshold variation at 165 umol/kg, po administered as single dose measured after 30 mins by tail flick test
Mus musculus [23] = assay: Analgesic activity in ICR mouse assessed as increase in pain threshold variation at 165 umol/kg, po administered as single dose measured after 60 mins by tail flick test
Mus musculus [24] = assay: Analgesic activity in ICR mouse assessed as increase in pain threshold variation at 165 umol/kg, po administered as single dose measured after 90 mins by tail flick test
Mus musculus [25] = assay: Analgesic activity in ICR mouse assessed as increase in pain threshold variation at 165 umol/kg, po administered as single dose measured after 120 mins by tail flick test
Mus musculus [26] = assay: Analgesic activity in ICR mouse assessed as increase in pain threshold variation at 165 umol/kg, po administered as single dose measured after 150 mins by tail flick test
Mus musculus [27] = assay: Analgesic activity in ICR mouse assessed as increase in pain threshold variation at 165 umol/kg, po administered as single dose measured after 180 mins by tail flick test
Mus musculus [28] = assay: Antiinflammatory activity in ICR mouse assessed as inhibition of xylene-induced ear edema at 165 umol/kg, po; procedure, shortened: as §3
Mus musculus [29] = assay: Analgesic activity in ICR mouse assessed as increase in pain threshold variation at 20 umol/kg, ip administered as single dose measured after 60 mins by tail flick test
Procedure, shortened: (§4)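 Mice were housed on a 12/12 light/dark cycle at 21 ± 2 °C for one day before use. Each got a single intraperitoneal dose of 20 µmol/kg in normal saline; vehicle controls got […]. Tail-flick basal threshold was read four times, then every 30 min to 180 min with a 10 s cut-off. PTV = (post-dose threshold − basal)/basal. n = 12, mean ± SD, one-way ANOVA.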

Mus musculus [30] = assay: Analgesic activity in ICR mouse assessed as increase in pain threshold variation at 20 umol/kg, ip administered as single dose measured after 30 mins by tail flick test; procedure, shortened: as §4
Mus musculus [31] = assay: Analgesic activity in ICR mouse assessed as increase in pain threshold variation at 20 umol/kg, ip administered as single dose measured after 90 mins by tail flick test; procedure, shortened: as §4
Mus musculus [32] = assay: Analgesic activity in ICR mouse assessed as increase in pain threshold variation at 20 umol/kg, ip administered as single dose measured after 120 mins by tail flick test; procedure, shortened: as §4
Mus musculus [33] = assay: Analgesic activity in ICR mouse assessed as increase in pain threshold variation at 20 umol/kg, ip administered as single dose measured after 150 mins by tail flick test; procedure, shortened: as §4
Mus musculus [34] = assay: Analgesic activity in ICR mouse assessed as increase in pain threshold variation at 20 umol/kg, ip administered as single dose measured after 180 mins by tail flick test; procedure, shortened: as §4

SMILES | Activity (Mus musculus [1]) [%] | Activity (Mus musculus [2]) [%] | Activity (Mus musculus [3]) [%] | Activity (Mus musculus [4]) [%] | Activity (Mus musculus [5]) [%] | Activity (Mus musculus [6]) [%] | inhibition in vivo at 20 µmol/kg (Mus musculus [19]) [%] | inhibition in vivo at 10 µmol/kg (Mus musculus [20]) [%] | inhibition in vivo at 5 µmol/kg (Mus musculus [21]) [%] | other results
COC(=O)[C@H](C)/N=C/C=C/N[C@@H](C)C(=O)OC | 32.26 | 32.49 | 48.4 | 53.33 | 44.71 | 42.29 | 53.1 | 41.9 | 14.8 | Activity (Mus musculus [7]): 24.58%; Activity (Mus musculus [8]): 25%; Activity (Mus musculus [9]): 30.94%; Activity (Mus musculus [10]): 35.87%; Activity (Mus musculus [11]): 28.25%; Activity (Mus musculus [12]): 27.31%; Activity (Mus musculus [13]): 12.24%; Activity (Mus musculus [14]): 16.79%; Activity (Mus musculus [15]): 17.41%; Activity (Mus musculus [16]): 22.08%; Activity (Mus musculus [17]): 20.27%; Activity (Mus musculus [18]): 18.8%
COC(=O)[C@H](C)N | 7.37 | 12.66 | 12.02 | 11.55 | 11.01 | 11.44 | – | – | – | –
CCC(C)[C@H](/N=C/C=C/N[C@H](C(=O)OC)C(C)CC)C(=O)OC (some centres not stated) | 18.66 | 19.68 | 34.31 | 41.65 | 34.89 | 32.75 | 77.6 | 68 | 48.9 | –
COC(=O)[C@H](CC(C)C)/N=C/C=C/N[C@@H](CC(C)C)C(=O)OC | 26.52 | 29.79 | 40.37 | 45.12 | 42.38 | 41.84 | 88.6 | 80.9 | 73.1 | –
COC(=O)[C@H](CCSC)/N=C/C=C/N[C@@H](CCSC)C(=O)OC | 28.73 | 29.93 | 31.61 | 23.37 | 22.05 | 21.18 | 25.4 | – | – | –
COC(=O)[C@H](Cc1ccccc1)/N=C/C=C/N[C@@H](Cc1ccccc1)C(=O)OC | 28.22 | 28.92 | 35.82 | 40.67 | 35.33 | 30.66 | 36.8 | 25.4 | 12.9 | –
COC(=O)[C@H](COCc1ccccc1)/N=C/C=C/N[C@@H](COCc1ccccc1)C(=O)OC | 32.18 | 34.87 | 36.24 | 37.48 | 34.17 | 33.33 | 55 | – | – | –
COC(CC(OC)OC)OC | 6.22 | 11.84 | 12.15 | 11.93 | 11.8 | 11.89 | – | – | – | –
CC(=O)Oc1ccccc1C(=O)O [ASPIRIN] | – | – | – | – | – | – | – | – | – | Activity (Mus musculus [22]): 12.88%; Activity (Mus musculus [23]): 18.69%; Activity (Mus musculus [24]): 19.79%; Activity (Mus musculus [25]): 16.46%; Activity (Mus musculus [26]): 14.59%; Activity (Mus musculus [27]): 14.65%; inhibition in vivo at 165 µmol/kg (Mus musculus [28]): 65.1%
CN1CC[C@]23c4c5ccc(O)c4O[C@H]2[C@@H](O)C=C[C@H]3[C@H]1C5 [MORPHINE] | – | – | – | – | – | – | – | – | – | Activity (Mus musculus [29]): 177.6%; Activity (Mus musculus [30]): 147%; Activity (Mus musculus [31]): 122.7%; Activity (Mus musculus [32]): 64.9%; Activity (Mus musculus [33]): 36.7%; Activity (Mus musculus [34]): 32.9%
